Assay results reported in ChEMBL document CHEMBL3259739, “Synthesis and structure-activity relationship of trisubstituted thiazoles as Cdc7 kinase inhibitors” (Eur J Med Chem, 2014).
The source made the active and inactive calls.

What was measured:
[1] = Apparent permeability of the compound in pig LLC-PK1 cells; format: ADME, cell-based, Sus scrofa
[2] = molecular target: MAP kinase-interacting serine/threonine-protein kinase 1 (Homo sapiens) (UniProt Q9BUB5); assay: Inhibition of MKNK1 (unknown origin) at 1 uM relative to control; values are per cent of control
MAP kinase-interacting serine/threonine-protein kinase 1 (Homo sapiens), sequence (Q9BUB5 whole entry, looked up): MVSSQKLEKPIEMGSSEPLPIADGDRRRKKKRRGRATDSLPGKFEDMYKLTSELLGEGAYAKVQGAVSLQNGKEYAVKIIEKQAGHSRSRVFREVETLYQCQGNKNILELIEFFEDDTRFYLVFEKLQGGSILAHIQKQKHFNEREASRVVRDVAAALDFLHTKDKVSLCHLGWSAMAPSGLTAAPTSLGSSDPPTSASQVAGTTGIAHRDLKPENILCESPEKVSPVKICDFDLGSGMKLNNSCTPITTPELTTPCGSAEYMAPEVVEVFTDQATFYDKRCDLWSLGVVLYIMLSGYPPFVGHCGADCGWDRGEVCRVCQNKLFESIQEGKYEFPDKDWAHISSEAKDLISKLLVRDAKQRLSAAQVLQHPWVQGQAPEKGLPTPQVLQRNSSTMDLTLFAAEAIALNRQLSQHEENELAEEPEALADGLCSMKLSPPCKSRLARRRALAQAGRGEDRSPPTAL

[3] = molecular target: Receptor-interacting serine/threonine-protein kinase 2 (Homo sapiens) (UniProt O43353); assay: Inhibition of RIPK2 (unknown origin) at 1 uM relative to control; conditions: values are per cent of control
Receptor-interacting serine/threonine-protein kinase 2 (Homo sapiens), sequence (O43353 whole entry): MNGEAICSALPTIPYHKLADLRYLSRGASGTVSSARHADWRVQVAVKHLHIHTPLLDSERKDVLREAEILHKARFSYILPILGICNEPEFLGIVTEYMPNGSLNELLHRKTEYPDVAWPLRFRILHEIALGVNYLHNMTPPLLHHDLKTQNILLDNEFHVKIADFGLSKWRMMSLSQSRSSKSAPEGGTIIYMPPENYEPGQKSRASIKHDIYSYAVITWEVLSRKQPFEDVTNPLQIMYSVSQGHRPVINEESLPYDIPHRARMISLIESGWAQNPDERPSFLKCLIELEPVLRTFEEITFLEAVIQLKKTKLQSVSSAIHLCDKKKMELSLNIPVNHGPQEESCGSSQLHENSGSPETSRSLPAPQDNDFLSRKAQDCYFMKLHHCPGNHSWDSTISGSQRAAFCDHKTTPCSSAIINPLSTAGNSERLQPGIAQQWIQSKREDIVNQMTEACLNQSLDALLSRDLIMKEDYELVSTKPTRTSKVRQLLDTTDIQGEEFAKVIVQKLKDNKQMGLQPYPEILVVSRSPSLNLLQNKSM
Outline: (§1)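 KinomeSCAN competitive binding panel of 100 kinases; compounds tested at 1 µM in duplicate; read-out is percent […] control.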

[4] = molecular target: T1, CDC7/DBF4 (Cell division cycle 7-related protein kinase/Activator of S phase kinase) (Homo sapiens, UniProt O00311); assay: Inhibition of Cdc7/Dbf4 (unknown origin) using 0.047 uM of ATP as substrate by AlphaScreen assay; format: protein-complex assay
T1 sequence (Q9UBU7 whole entry): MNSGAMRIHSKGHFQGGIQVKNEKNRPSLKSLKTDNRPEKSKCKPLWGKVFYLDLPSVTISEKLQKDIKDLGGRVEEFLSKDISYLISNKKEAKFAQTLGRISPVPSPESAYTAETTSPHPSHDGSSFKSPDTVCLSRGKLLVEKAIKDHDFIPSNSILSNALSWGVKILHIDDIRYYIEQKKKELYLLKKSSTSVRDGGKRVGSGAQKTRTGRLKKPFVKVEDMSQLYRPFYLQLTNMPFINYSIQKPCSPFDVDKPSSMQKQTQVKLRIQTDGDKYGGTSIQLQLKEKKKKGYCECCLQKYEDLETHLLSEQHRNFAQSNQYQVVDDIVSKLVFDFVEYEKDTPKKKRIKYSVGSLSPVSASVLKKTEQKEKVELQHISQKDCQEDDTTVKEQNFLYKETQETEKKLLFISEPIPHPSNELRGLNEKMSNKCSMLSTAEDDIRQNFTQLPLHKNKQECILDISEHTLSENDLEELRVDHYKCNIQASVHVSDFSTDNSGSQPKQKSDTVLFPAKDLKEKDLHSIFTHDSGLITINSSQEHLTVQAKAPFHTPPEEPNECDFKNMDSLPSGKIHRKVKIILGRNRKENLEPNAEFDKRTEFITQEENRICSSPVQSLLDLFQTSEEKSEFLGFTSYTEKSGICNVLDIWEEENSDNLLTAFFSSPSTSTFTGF
T1 sequence (O00311 whole entry): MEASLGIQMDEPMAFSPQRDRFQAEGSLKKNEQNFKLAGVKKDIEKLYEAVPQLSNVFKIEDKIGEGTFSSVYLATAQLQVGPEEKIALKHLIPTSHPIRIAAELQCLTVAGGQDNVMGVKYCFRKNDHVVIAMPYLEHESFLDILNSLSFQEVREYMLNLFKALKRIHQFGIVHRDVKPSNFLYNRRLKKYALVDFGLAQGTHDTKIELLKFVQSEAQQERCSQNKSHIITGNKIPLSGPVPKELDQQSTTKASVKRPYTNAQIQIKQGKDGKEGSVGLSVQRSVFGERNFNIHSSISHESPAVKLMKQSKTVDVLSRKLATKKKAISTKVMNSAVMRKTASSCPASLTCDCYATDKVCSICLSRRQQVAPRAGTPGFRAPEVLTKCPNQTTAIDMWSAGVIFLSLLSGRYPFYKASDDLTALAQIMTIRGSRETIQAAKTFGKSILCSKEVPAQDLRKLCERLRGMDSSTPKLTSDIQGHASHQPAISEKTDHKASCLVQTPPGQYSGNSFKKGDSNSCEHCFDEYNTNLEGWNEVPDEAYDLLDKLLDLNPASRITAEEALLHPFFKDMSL
Outline: (§2)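 Mechanism-of-action AlphaScreen run with 6 nM Cdc7/Dbf4 and 10 nM biotinylated MCM2 substrate. […] Reaction time was 2 h. Phospho-Ser53 MCM2 was read by antibody-bound acceptor beads with streptavidin donor beads. Rates and Ki were fitted to a competitive inhibition model.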

MDR1 = assay: Efflux ratio of permeability of the compound in pig LLC-PK1 cells expressing MDR1; format: ADME, cell-based, Sus scrofa
[5] = molecular target: T1, CDC7/DBF4 (Cell division cycle 7-related protein kinase/Activator of S phase kinase); assay: Inhibition of Cdc7/Dbf4 (unknown origin) using 0.023 uM of ATP as substrate by AlphaScreen assay; format: protein-complex assay
Outline: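 AlphaScreen with 6 nM Cdc7/Dbf4 and 10 nM biotinylated His/avitag MCM2 (aa1-467) substrate. Phospho-Ser53 MCM2 detected with antibody-bound Protein A acceptor and streptavidin donor beads. Rates fitted by Michaelis–Menten and double-reciprocal plots.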

[6] = molecular target: T1, CDC7/DBF4 (Cell division cycle 7-related protein kinase/Activator of S phase kinase); assay: Inhibition of Cdc7/Dbf4 (unknown origin) using 0.75 uM of ATP as substrate by AlphaScreen assay; format: protein-complex assay; outline: as §2
[7] = molecular target: Serine/threonine-protein kinase 33 (Homo sapiens) (UniProt Q9BYT3); assay: Inhibition of STK33 (unknown origin) at 1 uM relative to control; conditions: values are per cent of control; outline: as §1
Serine/threonine-protein kinase 33 (Homo sapiens), sequence (Q9BYT3 whole entry, looked up): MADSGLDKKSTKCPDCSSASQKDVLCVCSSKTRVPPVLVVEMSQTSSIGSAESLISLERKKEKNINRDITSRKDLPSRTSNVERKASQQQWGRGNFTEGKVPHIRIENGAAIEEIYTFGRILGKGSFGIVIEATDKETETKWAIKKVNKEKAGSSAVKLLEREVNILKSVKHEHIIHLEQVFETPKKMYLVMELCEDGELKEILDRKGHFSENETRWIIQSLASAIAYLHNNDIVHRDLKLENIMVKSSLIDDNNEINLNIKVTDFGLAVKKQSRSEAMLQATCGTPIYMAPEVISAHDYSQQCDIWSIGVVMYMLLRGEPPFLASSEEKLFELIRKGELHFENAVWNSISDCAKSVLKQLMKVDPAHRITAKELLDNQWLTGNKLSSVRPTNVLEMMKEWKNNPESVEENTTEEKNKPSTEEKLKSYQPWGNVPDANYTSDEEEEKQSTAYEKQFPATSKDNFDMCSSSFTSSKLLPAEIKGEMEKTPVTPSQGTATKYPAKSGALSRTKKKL

[8] = molecular target: T1, CDC7/DBF4 (Cell division cycle 7-related protein kinase/Activator of S phase kinase); assay: Inhibition of Cdc7/Dbf4 (unknown origin) using 1.5 uM of ATP as substrate by AlphaScreen assay; format: protein-complex assay; outline: as §2
[9] = molecular target: Mitogen-activated protein kinase kinase kinase 1 (Homo sapiens) (UniProt Q13233); assay: Inhibition of MAP3K1 (unknown origin) at 1 uM relative to control; values are per cent of control
Mitogen-activated protein kinase kinase kinase 1 (Homo sapiens), sequence (Q13233 whole entry): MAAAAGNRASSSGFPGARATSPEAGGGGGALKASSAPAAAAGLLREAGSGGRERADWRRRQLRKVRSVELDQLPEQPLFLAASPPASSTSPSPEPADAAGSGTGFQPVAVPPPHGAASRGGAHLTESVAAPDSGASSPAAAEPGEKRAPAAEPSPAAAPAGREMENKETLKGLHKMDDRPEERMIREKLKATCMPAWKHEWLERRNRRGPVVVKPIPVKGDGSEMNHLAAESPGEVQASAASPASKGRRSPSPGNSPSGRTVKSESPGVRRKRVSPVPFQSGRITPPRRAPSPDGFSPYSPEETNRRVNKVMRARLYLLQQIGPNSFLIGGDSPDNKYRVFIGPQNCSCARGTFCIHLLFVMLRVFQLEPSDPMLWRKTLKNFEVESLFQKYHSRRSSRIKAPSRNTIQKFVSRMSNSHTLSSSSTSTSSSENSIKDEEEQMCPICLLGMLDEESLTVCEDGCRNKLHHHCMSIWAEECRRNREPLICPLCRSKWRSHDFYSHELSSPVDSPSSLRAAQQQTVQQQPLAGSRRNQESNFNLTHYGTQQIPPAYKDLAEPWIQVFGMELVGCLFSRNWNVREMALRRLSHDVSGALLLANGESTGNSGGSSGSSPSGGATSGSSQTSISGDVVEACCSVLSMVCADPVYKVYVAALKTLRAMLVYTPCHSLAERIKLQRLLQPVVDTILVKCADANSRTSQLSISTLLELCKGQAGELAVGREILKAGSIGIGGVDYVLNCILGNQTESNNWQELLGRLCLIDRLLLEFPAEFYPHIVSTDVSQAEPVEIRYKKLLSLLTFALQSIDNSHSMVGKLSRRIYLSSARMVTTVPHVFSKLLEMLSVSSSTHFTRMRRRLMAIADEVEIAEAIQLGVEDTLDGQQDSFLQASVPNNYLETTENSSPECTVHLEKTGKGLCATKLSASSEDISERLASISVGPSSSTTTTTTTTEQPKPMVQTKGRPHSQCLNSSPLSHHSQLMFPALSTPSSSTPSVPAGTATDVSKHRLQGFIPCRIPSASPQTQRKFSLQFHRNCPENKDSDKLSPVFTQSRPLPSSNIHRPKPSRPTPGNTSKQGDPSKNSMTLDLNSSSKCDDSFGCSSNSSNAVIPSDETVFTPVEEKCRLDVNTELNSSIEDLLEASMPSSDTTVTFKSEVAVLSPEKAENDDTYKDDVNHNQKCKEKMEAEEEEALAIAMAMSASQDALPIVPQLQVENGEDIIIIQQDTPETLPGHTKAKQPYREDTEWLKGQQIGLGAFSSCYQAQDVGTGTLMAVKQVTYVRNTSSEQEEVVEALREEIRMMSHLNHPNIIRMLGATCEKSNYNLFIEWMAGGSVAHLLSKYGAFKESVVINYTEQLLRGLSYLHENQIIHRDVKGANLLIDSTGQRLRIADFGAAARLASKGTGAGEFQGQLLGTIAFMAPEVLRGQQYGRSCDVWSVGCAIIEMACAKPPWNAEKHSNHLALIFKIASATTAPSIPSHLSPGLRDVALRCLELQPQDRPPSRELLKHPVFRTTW

Casein kinase II = Casein kinase II (Homo sapiens, UniProt P19784+P67870+P68400); assay: Inhibition of CK2 (unknown origin) by homogeneous time-resolved fluorescence assay; format: protein-complex assay
Outline: (§3)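 Counter-screens by HTRF kinase assays: CDK1/Cyclin B and CDK4/Cyclin D1 in HTRF format, CDK9/Cyclin T1 with a 4eBP1 ULight substrate, and the CK2 tetramer with a TopoII ULight substrate.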

[10] = molecular target: Casein kinase I isoform delta (Homo sapiens, UniProt P48730); assay: Inhibition of CK1delta (unknown origin) by TR-FRET assay
Outline: (§4)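 CK1 isoform inhibition measured in Lance TR-FRET kinase assays, reported as IC50.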

HCT-116 [11] = assay: Cytotoxicity against human HCT116 cells assessed as cell viability after 2 days by Cell Titer-glo assay; format: functional, cell-based; conditions: HCT-116, 48 h
HCT-116 [12] = assay: Induction of apoptosis in human HCT116 cells assessed as activation of caspase 3/7; format: functional, cell-based
[13] = molecular target: Casein kinase I isoform alpha (Homo sapiens, UniProt P48729); assay: Inhibition of CK1alpha (unknown origin) by TR-FRET assay; outline: as §4
[14] = molecular target: T1, CDC7/DBF4 (Cell division cycle 7-related protein kinase/Activator of S phase kinase); assay: Inhibition of Cdc7/Dbf4 (unknown origin) using 0.111 uM of ATP as substrate by AlphaScreen assay; format: protein-complex assay
HCT-116 [15] = assay: Inhibition of DNA synthesis in human HCT116 cells after 2 days by BrdU incorporation assay; format: functional, cell-based; conditions: HCT-116, 48 h
[16] = molecular target: T1, CDC7/DBF4 (Cell division cycle 7-related protein kinase/Activator of S phase kinase); assay: Inhibition of Cdc7/Dbf4 in human HCT116 cells assessed as reduction of MCM2 phosphorylation after 14 hrs; format: cell-based, HCT-116
Outline: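 HCT-116 cells were exposed to inhibitor across a 22-point dose response for 14 h. They were then immunostained for phospho-serine MCM2 using an Alexa Fluor 488 secondary, with a Hoechst nuclear counterstain. The percentage of cells with phospho-MCM2 signal above a threshold was scored by high-content imaging, and IC50 values were derived from that.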

[17] = molecular target: Cyclin-dependent kinase 4/cyclin D1 (Homo sapiens, UniProt P11802); assay: Inhibition of CDK4/Cyclin-D1 (unknown origin) by homogeneous time-resolved fluorescence assay; format: protein-complex assay; outline: as §3
Cyclin-dependent kinase 4/cyclin D1, sequence (P11802 whole entry): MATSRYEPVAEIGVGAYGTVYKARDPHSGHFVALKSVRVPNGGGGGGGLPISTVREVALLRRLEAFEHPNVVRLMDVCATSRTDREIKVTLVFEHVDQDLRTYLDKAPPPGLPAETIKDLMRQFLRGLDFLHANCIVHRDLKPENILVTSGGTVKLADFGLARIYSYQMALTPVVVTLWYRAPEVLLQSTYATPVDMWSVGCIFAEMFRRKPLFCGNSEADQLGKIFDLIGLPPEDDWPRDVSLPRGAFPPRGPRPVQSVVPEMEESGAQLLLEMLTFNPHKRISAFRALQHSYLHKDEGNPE
Cyclin-dependent kinase 4/cyclin D1, sequence (P24385 whole entry, further chain): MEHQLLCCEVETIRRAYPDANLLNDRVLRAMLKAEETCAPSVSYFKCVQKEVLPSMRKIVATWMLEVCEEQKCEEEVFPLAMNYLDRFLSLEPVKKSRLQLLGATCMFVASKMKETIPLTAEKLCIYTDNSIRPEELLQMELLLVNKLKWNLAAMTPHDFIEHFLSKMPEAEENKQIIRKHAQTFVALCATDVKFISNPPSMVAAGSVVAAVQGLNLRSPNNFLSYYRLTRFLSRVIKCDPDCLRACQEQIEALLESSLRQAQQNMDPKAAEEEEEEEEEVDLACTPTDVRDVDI

CDK9/cyclin T1 = CDK9/cyclin T1 (Homo sapiens, UniProt P50750); assay: Inhibition of CDK9/Cyclin-T1 (unknown origin) by homogeneous time-resolved fluorescence assay; format: protein-complex assay; outline: as §3
[18] = Intrinsic clearance in mouse liver microsomes at 1 uM after 30 mins by reverse phase HPLC analysis in presence of NADPH; format: ADME; conditions: read-out: CLH
Outline: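 Reactions were stopped with MeCN after 0 or 30 min. Samples were analysed by reverse-phase HPLC–tandem MS to give intrinsic clearance (µl/min/mg).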

[19] = molecular target: T1, CDC7/DBF4 (Cell division cycle 7-related protein kinase/Activator of S phase kinase); assay: Inhibition of Cdc7/Dbf4 (unknown origin) using 2 uM of ATP as substrate by AlphaScreen assay; format: protein-complex assay
[20] = Tmax in Sprague-Dawley rat at 5 mg/kg, po; format: ADME, organism-based; set-up: dose 5 mg/kg, route oral; conditions: in vivo
Outline: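 Male Sprague-Dawley rats given 5 mg/kg orally in 2% HPMC, 1% Tween80, pH2 (an iv arm received 2 mg/kg in DMSO). Plasma was sampled from 0.25 to 24 h and analyzed by LC/MS.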

[21] = Inhibition of CK1gamma (unknown origin) by TR-FRET assay; set-up: species or system Homo sapiens; outline: as §4
Mus musculus = assay: Inhibition of Cdc7/Dbf4 in NCR nude mouse xenografted with human HCT116 cells assessed as reduction of phosphorylated MCM2 level in tumor at 50 mg/kg, iv after 6 hrs; format: functional; conditions: HCT-116, 6 h
Outline: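 Female athymic NCR/nu mice, 4–6 weeks old, bearing subcutaneous HCT-116 xenografts (5 × 10^6 cells in Matrigel) grown to about 250 mm3. Single iv dose formulated in 20% HPbCD, 1% HPMC, 1% PluronicF68, pH7 at 10 mg/ml; three mice per group. Tumors were homogenized in Tris lysis buffer with protease and phosphatase inhibitors. MSD capture with total MCM2 antibody, then phospho-Ser53 or total MCM2 detection by chemiluminescence; inhibition taken from the phospho/total ratio.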

[22] = molecular target: Cyclin-dependent kinase 1/cyclin B1 (Homo sapiens, UniProt P06493); assay: Inhibition of CDK1/Cyclin-B (unknown origin) by homogeneous time-resolved fluorescence assay; format: protein-complex assay; outline: as §3
[23] = molecular target: T1, CDC7/DBF4 (Cell division cycle 7-related protein kinase/Activator of S phase kinase); assay: Inhibition of Cdc7/Dbf4 (unknown origin) using 0.222 uM of ATP as substrate by AlphaScreen assay; format: protein-complex assay
[24] = molecular target: Serine/threonine-protein kinase pim-1 (Homo sapiens, UniProt P11309); assay: Inhibition of Pim1 (unknown origin) by homogeneous time-resolved fluorescence assay
Outline: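 Pim1 counter-screened biochemically with a homogeneous time-resolved fluorescence (HTRF) kinase assay.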

HCT-116 [25] = assay: Induction of aberrant mitosis in human HCT116 cells at 1.25 uM after 72 hrs […]; format: functional, cell-based
[26] = molecular target: T1, CDC7/DBF4 (Cell division cycle 7-related protein kinase/Activator of S phase kinase); assay: Inhibition of Cdc7/Dbf4 (unknown origin) using 9 uM of ATP as substrate by AlphaScreen assay; format: protein-complex assay

Q: Which results are given for `CCOC(=O)c1sc(-c2ccncc2)nc1O`?
A: Papp [1]: ≥ 8.9 ×10⁻⁶ cm/s; residual activity [2]: 100%; residual binding, % of control [3]: 99%; IC50 [4]: 405 nM; efflux ratio (MDR1): 1; IC50 [5]: 300 nM; IC50 [6]: 316 nM; residual binding, % of control [7]: 100%; IC50 [8]: 318 nM; residual activity [9]: 85%

Q: Which results are given for `NC(=O)c1sc(-c2ccnc(N)n2)nc1-c1ccc(Cl)cc1Cl`?
A: IC50 (Casein kinase II): 29100 nM; IC50 [10]: 84 nM; IC50 (HCT-116 [11]): 4200 nM; IC50 (HCT-116 [12]): > 50000 nM; IC50 [13]: 694 nM; IC50 [14]: 29 nM; residual activity [2]: 84%; IC50 (HCT-116 [15]): 2600 nM; IC50 [16]: 501 nM; residual binding, % of control [3]: 82%; IC50 [17]: > 50000 nM; IC50 (CDK9/cyclin T1): 749 nM; microsomal CLint at 1 µM [18]: 57 µL/min/mg; IC50 [19]: 10 nM; Tmax [20]: 2.17 h; IC50 [21]: 760 nM; inhibition in vivo at 50 mg/kg (Mus musculus): 20%; IC50 [22]: > 50000 nM; IC50 [23]: 35 nM; residual binding, % of control [7]: 100%; IC50 [24]: > 1000 nM; residual activity [9]: 97%; Activity (HCT-116 [25]): Active; IC50 [26]: 18 nM

Q: What does the source list for `COc1ccc(-c2nc(-c3ccnc(N)n3)sc2C(N)=O)c(Cl)c1`?
A: IC50 (Casein kinase II): 65000 nM; IC50 [10]: 104 nM; IC50 (HCT-116 [11]): 4600 nM; IC50 (HCT-116 [12]): > 50000 nM; IC50 [13]: 545 nM; residual activity [2]: 55%; IC50 (HCT-116 [15]): 6900 nM; IC50 [16]: 862 nM; residual binding, % of control [3]: 96%; IC50 [17]: > 50000 nM; IC50 (CDK9/cyclin T1): 729 nM; microsomal CLint at 1 µM [18]: 155 µL/min/mg; IC50 [21]: 1900 nM; IC50 [22]: > 50000 nM; residual binding, % of control [7]: 100%; IC50 [24]: > 1000 nM; residual activity [9]: 93%
